In ChEMBL document CHEMBL4393740, “Preparation and biological evaluation of soluble tetrapeptide epoxyketone proteasome inhibitors” (Bioorg Med Chem, 2019):

Experiments:
[1] = biological target: T1, Proteasome Macropain subunit MB1 (Homo sapiens, UniProt P28074); assay: Inhibition of human chymotrypsin-like activity of 20S proteasome using Suc-LLVY-AMC as substrate pre-incubated for 10 mins followed by substrate addition and measured after 1 hr by spectrofluorimetry; settings: read-out: IC50
T1 sequence (P28074 whole entry): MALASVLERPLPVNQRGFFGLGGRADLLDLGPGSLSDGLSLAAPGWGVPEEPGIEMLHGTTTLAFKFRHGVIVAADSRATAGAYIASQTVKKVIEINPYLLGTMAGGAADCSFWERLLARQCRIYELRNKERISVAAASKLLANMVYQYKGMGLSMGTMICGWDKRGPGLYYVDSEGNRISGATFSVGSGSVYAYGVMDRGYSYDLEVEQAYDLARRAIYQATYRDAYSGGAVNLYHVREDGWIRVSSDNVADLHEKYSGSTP

[2] = Half life in rat liver microsomes at 1 uM pre-incubated for 5 mins followed by NADP+ addition and measured up to 20 mins by LC-MS analysis; format: ADME, Microsome
[3] = Half life in monkey liver microsomes at 1 uM pre-incubated for 5 mins followed by NADP+ addition and measured up to 20 mins by LC-MS analysis; format: ADME, Macaca mulatta, Microsome; settings: rhesus monkey
[4] = Half life in BALB/c mouse liver microsomes at 1 uM pre-incubated for 5 mins followed by NADP+ addition and measured up to 20 mins by LC-MS analysis; format: ADME, Microsome
How it was run: (§1)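 Mixture held 1 µM compound, 0.5 mg/mL microsomal protein (in-house pooled Balb/c mouse or pooled human), 100 mM Tris-HCl pH 7.4, and an NADPH-generating system (5 mM isocitric acid, 0.2 U/mL isocitric dehydrogenase, 5 mM MgCl2, 1 mM NADP+). Preincubated 5 min at 37 °C, started with NADP+, sampled at 0, 5, 10, 20 min. Quenched with cold acetonitrile containing 1 µM phenytoin internal standard. Compound loss measured by LC-MS/MS. Controls omitted NADPH and/or microsomes.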

[5] = Half life in dog liver microsomes at 1 uM pre-incubated for 5 mins followed by NADP+ addition and measured up to 20 mins by LC-MS analysis; format: ADME, Canis lupus familiaris, Microsome
[6] = Half life in human liver microsomes at 1 uM pre-incubated for 5 mins followed by NADP+ addition and measured up to 20 mins by LC-MS analysis; format: ADME, Microsome; how it was run: as §1
[7] = Intrinsic clearance in rat liver microsomes at 1 uM pre-incubated for 5 mins followed by NADP+ addition and measured up to 20 mins by LC-MS analysis; format: ADME, Microsome; settings: read-out: CLH
[8] = Intrinsic clearance in BALB/c mouse liver microsomes at 1 uM pre-incubated for 5 mins followed by NADP+ addition and measured up to 20 mins by LC-MS analysis; format: ADME, Microsome; settings: read-out: CLH; how it was run: as §1
[9] = Intrinsic clearance in dog liver microsomes at 1 uM pre-incubated for 5 mins followed by NADP+ addition and measured up to 20 mins by LC-MS analysis; format: ADME, Canis lupus familiaris, Microsome; settings: read-out: CLH
[10] = Intrinsic clearance in monkey liver microsomes at 1 uM pre-incubated for 5 min followed by NADP+ addition and measured up to 20 mins by LC-MS analysis; format: ADME, Macaca mulatta, Microsome; settings: rhesus monkey, read-out: CLH
[11] = Intrinsic clearance in human liver microsomes at 1 uM pre-incubated for 5 min followed by NADP+ addition and measured up to 20 mins by LC-MS analysis; format: ADME, Microsome; settings: read-out: CLH; how it was run: as §1
RPMI-8226 [12] = assay: Antitumour activity against luciferase expressing human RPMI8226 cells xenografted in NOD/SCID mouse assessed as tumor growth at 2 mg/kg, iv qd for 21 days by caliper method relative to control; format: functional
How it was run: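 NOD/SCID mice given subcutaneous 5 × 10^6 luciferase-expressing RPMI-8226 cells. Randomized at mean tumour 100-150 mm3, n = 3 per group. Dosed i.v. 2 mg/kg QD for 3 weeks. Tumour also imaged by IVIS, ROI […] taken 3 min after D-luciferin 150 mg/kg. Caliper volume V = length×width²/2, RTV = Vt/V0. T/C% = mean RTV treated / mean RTV control × 100.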

ARH-77 = assay: Antitumour activity against human ARH77 cells xenografted in nude mouse assessed as tumor growth at 5mg/kg, iv dosed at day 1 ,4, 8 ,11, 15 and 18 for 3 weeks and measured every 2 days by caliper method relative to control; format: functional
How it was run: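 Nude mice given subcutaneous 1 × 10^7 ARH77 cells. Randomized at mean tumour 100-150 mm3 into treatment and control groups, n = 5. Dosed i.v. 5 mg/kg on days 1, 4, 8, 11, 15 and 18 for 3 weeks. Tumours sized by caliper, V = length×width²/2, RTV = Vt/V0. T/C% = mean RTV treated / mean RTV control × 100.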

RPMI-8226 [13] = assay: Cytotoxicity against human RPMI8226 cells assessed as cell viability measured after 72 hrs by celltiter96 aqueous cell proliferation assay; format: functional, cell-based; settings: RPMI-8226, 72 h
How it was run: (§2)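 Suspension cells in log phase plated at 5000 (RPMI8226) or 10000 (U266B1) cells per well. Viability read after 72 h by MTS-type CellTiter 96 AQueous One assay on a plate reader. IC50 reported, three repeats.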

U-266 = assay: Cytotoxicity against human U266B1 cells assessed as cell viability measured after 72 hrs by celltiter96 aqueous cell proliferation assay; format: functional, cell-based; settings: U-266, 72 h; how it was run: as §2
[14] = biological target: Voltage-gated inwardly rectifying potassium channel KCNH2 (Homo sapiens, UniProt Q12809); assay: Inhibition of human ERG in HEK293 cells assessed as effect on QT interval; format: cell-based; settings: human, hek293
[15] = Potency index, ratio of compound half life in human liver microsomes to carfilzomib half life in human liver microsomes; format: ADME, Microsome

Voltage-gated inwardly rectifying potassium channel KCNH2, sequence (Q12809 whole entry): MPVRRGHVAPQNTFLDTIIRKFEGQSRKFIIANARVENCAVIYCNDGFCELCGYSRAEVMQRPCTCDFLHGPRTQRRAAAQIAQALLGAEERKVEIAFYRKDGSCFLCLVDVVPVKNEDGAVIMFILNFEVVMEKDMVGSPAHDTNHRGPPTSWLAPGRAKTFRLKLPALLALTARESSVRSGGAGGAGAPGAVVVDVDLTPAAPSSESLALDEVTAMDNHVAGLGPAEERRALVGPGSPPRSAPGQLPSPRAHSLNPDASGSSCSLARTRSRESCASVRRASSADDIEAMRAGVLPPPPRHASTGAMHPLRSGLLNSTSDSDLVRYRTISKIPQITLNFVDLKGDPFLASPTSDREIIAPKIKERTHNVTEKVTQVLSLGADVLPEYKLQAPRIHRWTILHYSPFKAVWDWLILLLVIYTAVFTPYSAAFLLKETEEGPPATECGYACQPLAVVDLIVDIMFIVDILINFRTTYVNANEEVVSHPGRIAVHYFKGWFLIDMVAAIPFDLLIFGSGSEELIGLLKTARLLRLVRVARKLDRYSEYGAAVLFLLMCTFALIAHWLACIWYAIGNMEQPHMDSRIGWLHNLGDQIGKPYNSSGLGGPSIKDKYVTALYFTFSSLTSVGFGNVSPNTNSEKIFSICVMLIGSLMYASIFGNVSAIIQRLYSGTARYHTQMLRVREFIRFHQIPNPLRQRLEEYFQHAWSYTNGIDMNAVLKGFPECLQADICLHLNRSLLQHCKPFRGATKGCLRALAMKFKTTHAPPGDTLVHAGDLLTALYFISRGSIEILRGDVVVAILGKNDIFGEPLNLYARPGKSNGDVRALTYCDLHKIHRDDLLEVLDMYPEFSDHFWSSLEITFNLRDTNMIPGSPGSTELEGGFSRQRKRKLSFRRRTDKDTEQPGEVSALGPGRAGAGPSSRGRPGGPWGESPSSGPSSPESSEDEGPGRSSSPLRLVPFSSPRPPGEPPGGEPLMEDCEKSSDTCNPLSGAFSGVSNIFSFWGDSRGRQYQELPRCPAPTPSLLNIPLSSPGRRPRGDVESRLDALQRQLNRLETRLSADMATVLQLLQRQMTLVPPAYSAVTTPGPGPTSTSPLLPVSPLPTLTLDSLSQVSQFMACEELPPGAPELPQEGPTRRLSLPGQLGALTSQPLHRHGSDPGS

Compound: CC(C)C[C@H](NC(=O)[C@H](Cc1cscn1)NC(=O)CN1CCOCC1)C(=O)N[C@@H](Cc1ccccc1)C(=O)N[C@@H](CC(C)C)C(=O)[C@@]1(C)CO1
- IC50 [1]: 36.8 nM
- half-life at 1 µM [2]: 1.36 min
- half-life at 1 µM [3]: 0.211 min
- half-life at 1 µM [4]: 1.1 min
- half-life at 1 µM [5]: 0.243 min
- half-life at 1 µM [6]: 1.07 min
- microsomal CLint at 1 µM [7]: 1020 µL/min/mg
- microsomal CLint at 1 µM [8]: 1250 µL/min/mg
- microsomal CLint at 1 µM [9]: 5710 µL/min/mg
- microsomal CLint at 1 µM [10]: 6560 µL/min/mg
- microsomal CLint at 1 µM [11]: 1300 µL/min/mg
- T/C (RPMI-8226 [12]): 49.5%
- T/C (ARH-77): 37.6%
- IC50 (RPMI-8226 [13]): 27.7 nM
- IC50 (U-266): 24.5 nM
- inhibition (INH) [14]: Not Active
- Ratio [15]: 4
